# Results as given in ChEMBL document CHEMBL1127851, “Synthesis and biological properties of 5-o-carboranyl-1-(2-deoxy-2-fluoro-beta-D-arabinofuranosyl)uracil” (J Med Chem, 1994).
# Columns and labels:
# [1] = Compound was tested for inhibitory activity against erythroid (BFU-E) progenitor cells; assay type: functional, Homo sapiens
# Method in brief: (§1)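 Human bone marrow aspirated from healthy donors and heparinized. Mononuclear cells isolated on Ficoll-Hypaque, washed twice in HBSS; viability >98% by trypan blue. Bilayer soft agar or methyl cellulose culture at 0.1–100 μM. After 14 days at 37 °C in 5% CO2, colonies of ≥50 cells counted; % of control. Three donors, each in triplicate.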
# CFU-GM = assay: Compound was tested for inhibitory activity against human myeloid cells (CFU-GM); assay type: functional, cell-based; method in brief: as §1
# PBMC [2] = assay: Antiviral activity against HIV-1 strain LAI in PBM cells on day 6; assay type: functional, cell-based; conditions: Homo sapiens, 144 h
# Method in brief: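 HIV-1 (strain […] per footnote) in human PBM cells, acutely infected. Compounds from 40 mM DMSO stocks, diluted to test concentrations. EC50 from concentration-response curve by Chou–Talalay median-effect method. Replicate assays, variability under 15%.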
# PBMC [3] = assay: Cytotoxic concentration against PBM cells was determined on day 6; assay type: functional, cell-based; conditions: Homo sapiens, 144 h
# Method in brief: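 Cytotoxicity in human PBM, CEM and Vero cells, compounds diluted from 40 mM DMSO stocks. IC50 from the concentration-response curve by Chou–Talalay median-effect method. Replicate assays, variability under 15%.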
# Vero = assay: Antiviral activity against HSV-1 strain F in Vero cells on day 2; assay type: functional, cell-based; conditions: Chlorocebus sabaeus, 48 h
# Method in brief: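 Plaque reduction assay in Vero cells infected with HSV-1 strain F. […], diluted from 40 mM DMSO stocks. EC50 by Chou–Talalay median-effect analysis of the concentration-response curve. Replicate assays.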
# Mus musculus [4] = assay: Percentage of weight gained or lost in 4th week in normal swiss mice at a dose of 30 mg/kg/day; assay type: functional
# Method in brief: (§2)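 Female Swiss mice, 6 weeks old, 5 per group. Given 30 mg/kg/day ip in sterile DMSO (0.1 mL) once daily for 6 days. DMSO and water controls. Weighed twice weekly for 28 days. Survival recorded at week 4.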
# Mus musculus [5] = assay: Percentage of weight gained or lost in 1 week in normal swiss mice at a dose of 30 mg/kg/day; assay type: functional; method in brief: as §2
# Mus musculus [6] = assay: Percentage of weight gained or lost in 2nd week in normal swiss mice at a dose of 30 mg/kg/day; assay type: functional; method in brief: as §2
# Mus musculus [7] = assay: Percentage of weight gained or lost in 3rd week in normal swiss mice at a dose of 30 mg/kg/day; assay type: functional; method in brief: as §2
# Mus musculus [8] = organism: Mus musculus; assay: Number of animals survived when the compound was tested at a dose of 30 mgkg/day in 5 Swiss mice; assay type: functional; method in brief: as §2
IC50 [1] [nM],IC50 (CFU-GM) [nM],Compound,EC50 (PBMC [2]) [nM],IC50 (PBMC [3]) [nM],EC50 (Vero) [nM],Weight gain or loss (Mus musculus [4]) [%],Weight gain or loss (Mus musculus [5]) [%],Weight gain or loss (Mus musculus [6]) [%],Weight gain or loss (Mus musculus [7]) [%],No. of animals survived (Mus musculus [8])
600,1500,Cc1cn([C@H]2C[C@H](N=[N+]=[N-])[C@@H](CO)O2)c(=O)[nH]c1=O [ZIDOVUDINE],4,> 100000,> 50000,,,,,
,,C[S+](C)[O-] [DIMETHYL SULFOXIDE],,,,10,-0.9,3,6.3,5
